In ChEMBL document CHEMBL5143736, “Discovery and Optimization of a Synthetic Class of Nectin-4-Targeted CD137 Agonists for Immuno-oncology” (J Med Chem, 2022):
≈ marks a conversion by molar mass, not a printed value. Calls of active or inactive are those of the source. No cut-off for these calls is given here.

How the values were obtained:
PBMC [1] = test: […] activity in human PBMC stimulated with anti-CD3-mediated CD137 expression in cocultured with […] cell line assessed as increase in secretion of IFN gamma incubated for 48 hrs by Luminex assay; type: functional, cell-based; details: DDE = dose-dependent effect
How it was run: (§1)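 Healthy-donor PBMCs were thawed into R10 medium and cocultured with HT1376 cells at 10:1 effector:target (1×10^5 PBMC:1×10^4 tumor cells per well). Soluble anti-CD3 OKT3 (100 ng/mL) was added on day 0, then compound, 37 °C, 5% CO2. Supernatant IFNγ and IL-2 taken at 24 and 48 h, measured by Luminex. Four-parameter fit, n = 3, repeated in multiple donors.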

PBMC [2] = test: […] activity in human PBMC stimulated with anti-CD3-mediated CD137 expression in cocultured with […] cell line assessed as increase in secretion of IL2 incubated for 48 hrs by Luminex assay; type: functional, cell-based; details: DDE = dose-dependent effect; how it was run: as §1
[3] = Thermodynamic solubility of the compound in phosphate buffer at pH 7.4; type: physicochemical; details: read-out: Therm_solubility
How it was run: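 Thermodynamic solubility measured in 50 mM phosphate buffer, pH 7.4.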

[4] = Plasma clearance in Cynomolgus monkey at 1 mg/kg, iv administered for 30 min by LC-MS/MS analysis; type: ADME, organism-based, Macaca fascicularis
How it was run: (§2)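 Male naïve cynomolgus monkeys received 1 mg/kg as a 30 min IV infusion in 25 mM histidine HCl, 10% sucrose, pH 7 (n = 2 animals/compound). Serial K2-EDTA plasma was protein-precipitated with internal standard and analysed by LC–MS/MS (Orbitrap, positive ion). Noncompartmental analysis gave clearance, Vdss and terminal half-life.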

[5] = Volume of distribution at steady state in Cynomolgus monkey at 1 mg/kg, iv administered for 30 min by LC-MS/MS analysis; type: ADME, organism-based, Macaca fascicularis; details: plasma, read-out: Vdss; how it was run: as §2
[6] = Half life in Cynomolgus monkey at 1 mg/kg, iv administered for 30 min by LC-MS/MS analysis; type: ADME, organism-based, Macaca fascicularis; details: plasma; how it was run: as §2
[7] = target: T1, Tumor necrosis factor receptor superfamily member 9 (Homo sapiens, UniProt Q07011); test: Agonist activity at human CD137 expressed in Jurkat T cells co-expressing response element driven luciferase reporter gene assessed as fold change in EC50 at 1:1 Nectin-4/CD137 ratio measured after 6 hrs by HT1376/CD137 reporter co-culture assay; type: cell-based; details: filed as agonist
T1 sequence (Q07011 whole entry): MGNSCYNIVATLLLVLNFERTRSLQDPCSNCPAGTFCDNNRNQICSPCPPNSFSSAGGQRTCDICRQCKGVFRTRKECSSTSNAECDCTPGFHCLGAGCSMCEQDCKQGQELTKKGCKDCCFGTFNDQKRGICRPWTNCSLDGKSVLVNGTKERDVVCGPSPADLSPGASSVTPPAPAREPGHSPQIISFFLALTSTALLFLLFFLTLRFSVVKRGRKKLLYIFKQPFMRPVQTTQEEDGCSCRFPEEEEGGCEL

[8] = target: T1, Tumor necrosis factor receptor superfamily member 9; test: Agonist activity at human CD137 expressed in Jurkat T cells co-expressing response element driven luciferase reporter gene assessed as fold change in Emax at 1:1 Nectin-4/CD137 ratio measured after 6 hrs by HT1376/CD137 reporter co-culture assay; type: cell-based; details: filed as agonist
[9] = Half life in Sprague-Dawley rat at 2 mg/kg, iv by LC/MS/MS analysis; details: in vivo
CT26 [10] = test: Antitumor activity against mouse CT26 cells expressed in CD137 transfected in BALB/c mouse at 1mg/kg, qd
CT26 [11] = test: Antitumor activity against mouse CT26 cells expressed in CD137 transfected in BALB/c mouse at 5 mg/kg, ip
[12] = target: T1, Tumor necrosis factor receptor superfamily member 9; test: Induction of recombinant human CD137 assessed as increase in fold change in EC50 incubated for 6 hrs by luminescence based microplate reader assay; details: filed as agonist
[13] = target: T1, Tumor necrosis factor receptor superfamily member 9; test: Induction of recombinant human CD137 assessed as increase in fold change in Emax incubated for 6 hrs by luminescence based microplate reader assay; details: filed as agonist
[14] = target: T1, Tumor necrosis factor receptor superfamily member 9; test: Binding affinity to human CD137 assessed as dissociation constant by surface plasmon resonance analysis
How it was run: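 Biacore T200 SPR, human CD137, 25 °C. Peptide series in PBS/0.05% Tween 20 with 0.5% DMSO: top 500 nM (threefold) or 10 μM (twofold), 6 further dilutions. Flow 90 μL/min, 60 s association, 100–600 s dissociation, glycine pH 2 regeneration. DMSO-corrected and double-referenced; kinetic fit gives ka, kd, KD.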

[15] = target: T1, Tumor necrosis factor receptor superfamily member 9; test: Binding affinity to human CD137 assessed as dissociation constant using 1:1 Nectin-4/CD137 by surface plasmon resonance analysis; details: filed as agonist
How it was run: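 Biacore T200 SPR against human CD137 protein at 25 °C. Peptide series in PBS/0.05% Tween 20 with 0.5% final DMSO; top concentration 500 nM (6 further threefold dilutions) or 10 μM (6 further twofold dilutions). 60 s association, 100–600 s dissociation, 10 mM glycine pH 2 regeneration. Data DMSO-corrected and double-referenced; kinetic fit gives ka, kd and KD.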

Structure (SMILES): CCCC[C@@H]1NC(=O)[C@H](Cc2ccc(O)cc2)NC(=O)[C@@H]2CCCN2C(=O)[C@H](CC(=O)O)NC(=O)[C@H](C)NC(=O)[C@H](Cc2ccccc2)NC(=O)[C@@H]2CSCCC(=O)N3CN(CN(C3)C(=O)CCSC[C@@H](C(=O)N[C@@H](C)C(N)=O)NC1=O)C(=O)CCSC[C@H](NC(C)=O)C(=O)N[C@@H](CC(C)(C)C)C(=O)N1CCC[C@H]1C(=O)N[C@@H](CCC(=O)O)C(=O)N[C@H](CCCCNC(=O)CCc1cn(CCOCCOCCOCCOCCOCCC(=O)N[C@H]3CSCCC(=O)N4CN5CN(C4)C(=O)CCSC[C@H](NC(=O)[C@@H](CC(=O)O)NC(=O)[C@H](Cc4cccc6ccccc46)NC(=O)[C@@H]4CCCN4C3=O)C(=O)N[C@@H](CCSC)C(=O)N[C@@H](CCCCNC(=N)N)C(=O)N[C@@H](CC(=O)O)C(=O)N[C@@H](Cc3c[nH]c4ccccc34)C(=O)N[C@@H](CO)C(=O)N[C@@H]([C@@H](C)O)C(=O)N3CCC[C@H]3C(=O)N3C[C@H](O)C[C@H]3C(=O)N[C@@H](Cc3c[nH]c4ccccc34)C(=O)N[C@H](C(N)=O)CSCCC5=O)nn1)C(=O)N1CCC[C@H]1C(=O)N[C@@H](Cc1ccc(O)cc1)C(=O)N2
- Activity (PBMC [1]): Dde
- Activity (PBMC [2]): Dde
- solubility thermodynamic [3]: 29 mg/mL (≈ 6.16 mM)
- clearance [4]: 30 mL/min/kg
- Vd [5]: 0.6 L/kg
- half-life [6]: 30 min
- fold change (FC) [7]: 8.3
- fold change (FC) [8]: 2
- half-life [9]: 55.8 min
- Activity (CT26 [10]): Active
- Activity (CT26 [11]): Active
- fold change (FC) [12]: 8.3
- fold change (FC) [13]: 2

Structure (SMILES): CCCC[C@@H]1NC(=O)[C@H](Cc2ccc(O)cc2)NC(=O)[C@@H]2CCCN2C(=O)[C@H](CC(=O)O)NC(=O)[C@H](C)NC(=O)[C@H](Cc2ccccc2)NC(=O)[C@@H]2CSCCC(=O)N3CN(CN(C3)C(=O)CCSC[C@@H](C(=O)N[C@@H](CNC(=O)CCOCCOCCOCCOCCOCCn3cc(CCC(=O)N[C@H]4CSCCC(=O)N5CN6CN(C5)C(=O)CCSC[C@H](NC(=O)[C@@H](CC(=O)O)NC(=O)[C@H](Cc5cccc7ccccc57)NC(=O)[C@@H]5CCCN5C4=O)C(=O)N[C@@H](CCSC)C(=O)N[C@@H](CCCCNC(=N)N)C(=O)N[C@@H](CC(=O)O)C(=O)N[C@@H](Cc4c[nH]c5ccccc45)C(=O)N[C@@H](CO)C(=O)N[C@@H]([C@@H](C)O)C(=O)N4CCC[C@H]4C(=O)N4C[C@H](O)C[C@H]4C(=O)N[C@@H](Cc4c[nH]c5ccccc45)C(=O)N[C@H](C(N)=O)CSCCC6=O)nn3)C(N)=O)NC1=O)C(=O)CCSC[C@H](NC(C)=O)C(=O)N[C@@H](CC(C)(C)C)C(=O)N1CCC[C@H]1C(=O)N[C@@H](CCC(=O)O)C(=O)N[C@H](C)C(=O)N1CCC[C@H]1C(=O)N[C@@H](Cc1ccc(O)cc1)C(=O)N2
- half-life [9]: 57.6 min

Structure (SMILES): CCCC[C@@H]1NC(=O)[C@H](Cc2ccc(O)cc2)NC(=O)[C@@H]2CCCN2C(=O)[C@H](CC(N)=O)NC(=O)[C@H](C)NC(=O)[C@H](Cc2ccccc2)NC(=O)[C@@H]2CSCCC(=O)N3CN(CN(C3)C(=O)CCSC[C@H](NC(C)=O)C(=O)N[C@@H](CC(C)(C)C)C(=O)N3CCC[C@H]3C(=O)N[C@@H](CCC(=O)O)C(=O)N[C@H](CCCCNC(=O)CCc3cn(CCOCCOCCOCCOCCOCCC(=O)N[C@H]4CSCCC(=O)N5CN6CN(C5)C(=O)CCSC[C@H](NC(=O)[C@@H](CC(=O)O)NC(=O)[C@H](Cc5cccc7ccccc57)NC(=O)[C@@H]5CCCN5C4=O)C(=O)N[C@@H](CCSC)C(=O)N[C@@H](CCCCNC(=N)N)C(=O)N[C@@H](CC(=O)O)C(=O)N[C@@H](Cc4c[nH]c5ccccc45)C(=O)N[C@@H](CO)C(=O)N[C@@H]([C@@H](C)O)C(=O)N4CCC[C@H]4C(=O)N4C[C@H](O)C[C@H]4C(=O)N[C@@H](Cc4c[nH]c5ccccc45)C(=O)N[C@H](C(N)=O)CSCCC6=O)nn3)C(=O)N3CCC[C@H]3C(=O)N[C@@H](Cc3ccc(O)cc3)C(=O)N2)C(=O)CCSC[C@@H](C(N)=O)NC1=O
- Kd [14]: 878 nM

Structure (SMILES): CCCC[C@@H]1NC(=O)[C@H](Cc2ccc(O)cc2)NC(=O)[C@@H]2CCCN2C(=O)[C@H](CC(=O)O)NC(=O)[C@H](C)NC(=O)[C@H](Cc2ccccc2)NC(=O)[C@@H]2CSCCC(=O)N3CN(CN(C3)C(=O)CCSC[C@@H](C(=O)N[C@@H](CNC(=O)CCc3cn(CCOCCOCCOCCOCCOCCOCCOCCOCCOCCOCCNC(=O)N[C@H]4CSCCC(=O)N5CN6CN(C5)C(=O)CCSC[C@H](NC(=O)[C@@H](CC(=O)O)NC(=O)[C@H](Cc5cccc7ccccc57)NC(=O)[C@@H]5CCCN5C4=O)C(=O)N[C@@H](CCSC)C(=O)N[C@@H](CCCCNC(=N)N)C(=O)N[C@@H](CC(=O)O)C(=O)N[C@@H](Cc4c[nH]c5ccccc45)C(=O)N[C@@H](CO)C(=O)N[C@@H]([C@@H](C)O)C(=O)N4CCC[C@H]4C(=O)N4C[C@H](O)C[C@H]4C(=O)N[C@@H](Cc4c[nH]c5ccccc45)C(=O)N[C@H](C(N)=O)CSCCC6=O)nn3)C(N)=O)NC1=O)C(=O)CCSC[C@H](NC(=O)[C@H](C)NC(C)=O)C(=O)NC([C@@H](C)CC)C(=O)N[C@@H](CCC(=O)O)C(=O)N[C@@H](CCC(=O)O)C(=O)NCC(=O)N[C@@H](CCC(N)=O)C(=O)N[C@@H](Cc1ccc(O)cc1)C(=O)N2 (stereo not given in full)
- Activity [15]: 73 nM

Structure (SMILES): CCCC[C@@H]1NC(=O)[C@H](Cc2ccc(O)cc2)NC(=O)[C@@H]2CCCN2C(=O)[C@H](CCC(=O)O)NC(=O)[C@H](C)NC(=O)[C@H](Cc2ccccc2)NC(=O)[C@@H]2CSCCC(=O)N3CN(CN(C3)C(=O)CCSC[C@H](NC(C)=O)C(=O)N[C@@H](CC(C)(C)C)C(=O)N3CCC[C@H]3C(=O)N[C@@H](CCC(=O)O)C(=O)N[C@H](CCCCNC(=O)CCc3cn(CCOCCOCCOCCOCCOCCC(=O)N[C@H]4CSCCC(=O)N5CN6CN(C5)C(=O)CCSC[C@H](NC(=O)[C@@H](CC(=O)O)NC(=O)[C@H](Cc5cccc7ccccc57)NC(=O)[C@@H]5CCCN5C4=O)C(=O)N[C@@H](CCSC)C(=O)N[C@@H](CCCCNC(=N)N)C(=O)N[C@@H](CC(=O)O)C(=O)N[C@@H](Cc4c[nH]c5ccccc45)C(=O)N[C@@H](CO)C(=O)N[C@@H]([C@@H](C)O)C(=O)N4CCC[C@H]4C(=O)N4C[C@H](O)C[C@H]4C(=O)N[C@@H](Cc4c[nH]c5ccccc45)C(=O)N[C@H](C(N)=O)CSCCC6=O)nn3)C(=O)N3CCC[C@H]3C(=O)N[C@@H](Cc3ccc(O)cc3)C(=O)N2)C(=O)CCSC[C@@H](C(N)=O)NC1=O
- Kd [14]: 2370 nM

Structure (SMILES): CCCC[C@@H]1NC(=O)[C@H](Cc2ccc(O)cc2)NC(=O)[C@@H]2CCCN2C(=O)[C@H](CC(=O)O)NC(=O)[C@H](C)NC(=O)[C@H](Cc2ccccc2)NC(=O)[C@@H]2CSCCC(=O)N3CN(CN(C3)C(=O)CCSC[C@@H](C(=O)N[C@@H](CNC(=O)CCc3cn(CCOCCOCCOCCOCCOCCOCCOCCOCCOCCOCCOCCOCCC(=O)NCCC(=O)N(C)CC(=O)N(C)CC(=O)N(C)CC(=O)N(C)CC(=O)N(C)CC(=O)N(C)CC(=O)N(C)CC(=O)N(C)CC(=O)N(C)CC(=O)N(C)CC(=O)N[C@H]4CSCCC(=O)N5CN6CN(C5)C(=O)CCSC[C@H](NC(=O)[C@@H](CC(=O)O)NC(=O)[C@H](Cc5cccc7ccccc57)NC(=O)[C@@H]5CCCN5C4=O)C(=O)N[C@H](CCSC)C(=O)N[C@@H](CCCCNC(=N)N)C(=O)N[C@H](CC(=O)O)C(=O)N[C@@H](Cc4c[nH]c5ccccc45)C(=O)N[C@@H](CO)C(=O)N[C@@H]([C@H](C)O)C(=O)N4CCC[C@H]4C(=O)N4C[C@H](O)C[C@H]4C(=O)N[C@@H](Cc4c[nH]c5ccccc45)C(=O)N[C@H](C(N)=O)CSCCC6=O)nn3)C(N)=O)NC1=O)C(=O)CCSC[C@H](NC(C)=O)C(=O)N[C@@H](CC(C)(C)C)C(=O)N1CCC[C@H]1C(=O)N[C@@H](CCC(=O)O)C(=O)N[C@@H](C)C(=O)N1CCC[C@H]1C(=O)N[C@@H](Cc1ccc(O)cc1)C(=O)N2
- Activity (PBMC [1]): Dde
- Activity (PBMC [2]): Dde
- half-life [9]: 21.6 min
